Assay outcomes deposited in PubChem by several laboratories.
Diaph act CS – diaphorase activation or chemical reduction counter-screen; Diaphorase/resazurin coupled assay, resorufin fluorescence, 16 min; hits give high values; 1 = vehicle wells, 0 = NADH-free wells; activation factor at 20 µM; 190,000 compounds, 0.005% hits; AID 1229;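 active = diaphorase activity raised at least twofold by the compound at 20 µM; inactive = activation factor below 2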
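Material: Clostridium kluyveri diaphorase, purified enzyme; Quantity: enzyme 0.07 U/mL final; Medium: HEPES pH 7.4 buffer with MgCl2 and Tween 20; Dosing: single compound dose of 20 µM, 1% DMSO final; Schedule: 16 min reaction at room temperature; Measured by: red resorufin fluorescence at 544/590 nm excitation/emission.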
ROMK mod – modulates human ROMK potassium channel activity | AID 1918 | B-score at 10 µM | Tet-inducible ROMK, thallium flux fluorescence; actives lie on both sides | 130,000 compounds, 2% hits;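 active = signal ratio slope over the read window, or its plate-corrected B-score, at least 3 SD from the plate mean, either direction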;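 also: B-score of the F/F0 ratio slope over 7 to 12 s after thallium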
Cl transport mod – modulates chloride dependent transport by human KCC2; AID 1456; KCC2 cells, thallium flux FluoZin-2 fluorescence; B-score of Tl+ flux slope (higher = more flux/activation; lower = inhibition) at 10 µM; Q9H2X9; 190,000 compounds, 2.2% hits;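 active = thallium flux slope and its plate-corrected score both differing from the plate sample mean at a set confidence after two filtering rounds, in either direction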;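 also: slope of fluorescence scaled to starting intensity during 10 to 20 s after thallium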
L major viab – inhibitors of Leishmania major promastigote growth | Leishmania major promastigotes, resazurin fluorescence viability | inhibition, % at 10 µM | 200,000 compounds, 9% hits | AID 1063; in the data active = inhibition above about 50%;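 also: promastigotes grown with compound for 44 hours at 28 °C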
Diaph inh CS – counter-screen for diaphorase-based assays: diaphorase inhibitors and chemical oxidizers. diaphorase resazurin-to-resorufin fluorescence, NADH, 16 min; bacterial (C. kluyveri) enzyme, not human. 190,000 compounds, 0.69% hits. inhibition, % at 20 µM;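 active = primary screen inhibition at 20 µM above a set limit, cut at about 50% in these data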;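 also: plate controls were DMSO with full reaction for no effect and wells lacking NADH for full effect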
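controls = No-NADH positive control and DMSO neutral control | system = Clostridium kluyveri diaphorase enzyme | timing = reaction incubation of 16 min at room temperature | signal = resorufin fluorescence 544/590 nm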
WT yeast gro inh – growth inhibition of WT yeast, mitochondrial fusion screen; inhibition, % at 10 µM; 190,000 compounds, 2.1% hits; mitochondrial fusion phenotypic screen, WT strain; in the data active = inhibition above about 58%; tested in S. cerevisiae
ROMK hit retest – human ROMK channel modulation, retest confirmation; ROMK thallium flux, fluorescence ratio; hits give low values; shares compounds with ROMK mod; 3,000 compounds, 54% hits; normalized thallium flux (F/F0 slope) at 10 µM; AID 1917;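 active = Flux at 10 µM at least 3 SD below or above vehicle control mean in one or both replicates; inconclusive = no clear call, values can overlap the other calls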
* hit, by the source's call; ? = inconclusive; . = not tested or not shown. Compounds with a hit are over-represented: about 12% of the library has one in this group of screens.

SMILES | Diaph act CS | ROMK mod | Cl transport mod | L major viab | Diaph inh CS | WT yeast gro inh | ROMK hit retest
Cc1ccc(C)c(NC(=O)/C(C#N)=C/c2ccc(Sc3nncn3C)c([N+](=O)[O-])c2)c1 | 0.9 | -3.1* | -0.32 | 0 | 9 | -3 | 0.06*
c1ccc(Cn2ccc(-c3cnc(-c4ccccc4)s3)n2)cc1 | 0.8 | 0.39 | . | -4 | 19 | 2 | .
O=C(Nc1cccc(-c2cn3cccnc3n2)c1)c1ccc2c(c1)OCO2 | 0.9 | . | 0.03 | 98* | 6 | . | 0.079
CS(=O)(=O)c1nc(-c2ccc(F)cc2)cc(C(F)(F)F)n1 | 0.9 | -2.6* | -0.84 | 5 | 10 | 34 | 0.058*
C=CCn1cccc(C(=O)Nc2ccc(OCC)cc2)c1=O | 0.8 | -0.12 | 0.029 | -6 | 17 | -12 | .
N#CC1=C(N)c2ccccc2CC12CCCCC2 | 0.8 | -0.76 | -1.1 | 8 | 16 | 22 | .
Cn1c(-c2ccccc2)c(/C=N/NC(=O)c2ccc(O)cc2)c2ccccc21 | . | . | -3.4 | . | . | . | 0.08
Cc1cc(=O)oc(C)c1C(=O)O | 0.9 | . | 0.041 | -6 | 5 | 1 | .
C=C1C(=O)C=C2CN(C(=O)c3ccccc3)[C@@](Cc3ccc(F)cc3)(C(=O)OC)[C@@H]12 | 0.9 | -4.4* | -1.1 | 100* | 6 | 74* | 0.05*
COc1cccc(NC(=S)N(CCCN2CCOCC2)Cc2cn(C)c3ccccc23)c1 | 1 | . | -1.6 | 35 | 5 | 2 | .
COc1ccc(OC)c(NC(=O)CSc2nncc3ccc(OC)c(OC)c23)c1 | . | 0.77 | -1.6 | . | . | . | .
O=C(COc1ccccc1Br)NC1CCCC1 | 0.9 | . | -1 | 2 | 8 | -10 | 0.069*
COc1ccc(CNC(=O)C/C(C)=N/NC(=O)COc2ccc(C)cc2Br)cc1 | 1 | 3.4* | -0.56 | -6 | 2 | 3 | 0.074
O=C1NC(Cc2ccccc2)C(=O)N1Cc1cc([N+](=O)[O-])cc2c1OCOC2 (stereo not given) | 1.1 | 0.67 | -0.42 | -8 | -11 | 12 | .
CCc1sc(NS(C)(=O)=O)nc1-c1ccccc1 | 0.8 | 2.8* | 0.55 | -5 | 20 | -3 | 0.083
COc1cc2cc(C(c3nnnn3C(C)(C)C)N3CCc4ccccc4C3)c(=O)[nH]c2cc1OC (stereo not given) | 0.8 | -3.6* | -0.89 | 28 | 19 | -1 | ?
CSc1nc2c(c(=O)n1C)SC(C)C2 (stereo not given) | 1 | . | -1.2 | -3 | 2 | 5 | .
CCOC(=O)C(NC(C)=O)C(=O)Nc1ccc(C(C)(C)C)cc1 (stereo not given) | 1 | 3.5* | 0.3 | 2 | -3 | -14 | 0.082
COc1ccc(/C(N)=N/OC(=O)Cc2ccc(OC)c(OC)c2)cc1 | 1 | . | . | 9 | 3 | 11 | .
O=C(Nc1ccc(Cl)cc1)OCc1cn(-c2ccccc2)nn1 | 1 | 0.28 | -0.4 | -5 | -4 | 19 | ?
CCCCOC(=O)c1ccc(NC(C)=O)cc1 | 1 | . | 0.6 | -4 | 2 | -18 | .
NC(=O)c1ccsc1NC(=O)CSc1ccccc1F | 0.9 | . | -0.43 | 10 | 14 | 3 | .
CCc1cc2c(=O)c(-c3cscn3)coc2cc1O | 1 | 2.5* | -0.62 | 14 | 1 | 69* | 0.076
CCCCNC(=O)CN1C(=O)c2cccc(N)c2C1=O | 1 | -2.5 | 0.6 | -5 | 1 | -15 | 0.055*
O=c1c(Cl)c(O)c2cccc3c4ccccc4n1c23 | 0.5 | 0.1 | -1.8 | -3 | 52* | -5 | 0.085
SMILES | Diaph act CS | ROMK mod | Cl transport mod | L major viab | Diaph inh CS | WT yeast gro inh | ROMK hit retest
COCC(=O)Nc1cc(C(=O)Nc2ccccc2)ccc1Cl | 0.9 | 0.45 | . | -2 | 8 | 5 | .
CC(=O)Nc1ccc(CN2CCCCCCC2)cc1 | 0.9 | . | 0.13 | -6 | 6 | -20 | .
COc1cc(F)ccc1S(=O)(=O)N1CCN(C23CC4CC(CC(C4)C2)C3)CC1 | 1 | -2.8* | -0.064 | 1 | 3 | 7 | 0.064*
CC(C)(C)NCCOc1ccc2ccccc2c1 | 1.1 | -0.85 | -0.18 | 11 | -12 | 6 | .
CCOc1ccc(N2CC(=O)N/C2=N\c2nc(C)cc(C)n2)cc1 | 0.8 | . | -0.33 | 14 | 17 | -13 | 0.077
Cc1c(Cl)cccc1NC(=O)CSC(N)=O | 0.8 | -2.6* | 3 | -1 | 18 | 4 | 0.075
O=C(COC(=O)/C=C/c1ccccc1)NCC1CCCO1 (stereo not given) | 0.9 | 1.4 | 0.27 | -6 | 9 | -5 | .
O=C1NC(=Nc2ccc3ccccc3c2)S/C1=C/c1ccco1 | 0.9 | 2.6* | -1.9 | -6 | 10 | 11 | 0.074
Cc1cccc(Nc2ncccc2C(=O)O)c1C | 0.9 | . | -0.98 | -8 | 12 | . | 0.079
CCOC(=O)/C(=C\c1cccc(O)c1)c1nc2sc(C)c(C)c2c(=O)[nH]1 | 0.9 | -4.1* | -0.44 | 99* | 12 | -11 | 0.058*
O=C(NCC(c1cccs1)N1CCOCC1)c1ccc(Cl)s1 (stereo not given) | 0.9 | -0.13 | . | -1 | 14 | -10 | .
O=C(NCc1ccccn1)c1ccc(Cn2c(=S)[nH]c3ccccc3c2=O)cc1 | 0.9 | -0.59 | 0.0096 | 18 | 8 | -4 | .
COCCn1c(SCC(=O)N2CCCc3ccccc32)nc2ccccc2c1=O | 1 | -2.7* | . | 24 | 0 | 10 | 0.063*
Cc1ccc(C)c(Nc2ccc(C(=O)NCCc3ccccc3)cn2)c1 | 0.9 | 2.7* | -1.7 | 18 | 10 | 25 | 0.082
CCNC(=O)n1nccc1C(C)Oc1ccccc1 (stereo not given) | 0.9 | . | -0.48 | -2 | 14 | 7 | .
O=C(Nc1ccc2c(c1)OCCO2)C1CCN(c2cnccn2)CC1 | 0.9 | . | -0.66 | -1 | 10 | -19 | .
C=CS(=O)(=O)c1ccc(Oc2ccc(S(=O)(=O)C=C)cc2)cc1 | 0.9 | -5.8* | -0.94 | -7 | 13 | 8 | 0.041*
O=C(NCc1ccccc1)C1=C[C@H](C2CC2)C[C@H](OCCCCO)O1 | 0.9 | . | -0.89 | 0 | 7 | -4 | .
Cn1c(CCNC(=O)c2ccc(Cl)c(Cl)c2)nnc1SCc1ccc(Cl)c(Cl)c1 | 0.7 | . | . | -2 | 30 | 14 | 0.079
COc1ccc(Cn2c(C)c(C)c(C#N)c2NC(=O)Nc2ccc(Cl)cc2)cc1 | 0.9 | . | 1 | -9 | 14 | -7 | .
Cc1cccc(NC(=S)NCc2ccccn2)c1 | 0.9 | . | 1 | -1 | 5 | -8 | .
